Experimental data from ChEMBL document CHEMBL3120059, “Flavonoids, flavonoid metabolites, and phenolic acids inhibit oxidative stress in the neuronal cell line HT-22 monitored by ECIS and MTT assay: a comparative study” (J Nat Prod, 2014).
Active and inactive are the calls of the source. No cut-off for these calls is given here.

How the values were obtained:
[1] = test system: HT-22; experiment: Cytotoxicity against mouse HT22 cells assessed as cell viability at 40 uM after 24 hrs by MTT assay; format: cell-based; details: ht-22, 24 h
How it was run: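 Confluent-layer MTT. Gelatin-precoated 96-well plates were seeded at 5 × 10^4 HT-22 cells/well and grown 24 h to confluence, then exposed 24 h to 40 μM compound (DMSO <0.1%). MTT stock (4 mg/mL) was diluted 1:10 and incubated 1 h. Lysis was with 10% SDS pH 4.1, A560 read next day. Results are % of untreated control, ≥3 independent experiments.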

[2] = test system: HT-22; experiment: Neuroprotective activity in mouse HT22 cells assessed as t-BOOH-induced toxicity at 40 uM preincubated for 3 hrs followed by t-BOOH induction measured after 9 hrs by MTT assay; format: functional, cell-based
How it was run: (§1)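 Confluent HT-22 cells under the ECIS conditions: 3 h preincubation with 40 μM compound, then 300 μM t-BOOH. MTT reaction was started 4.5 h or 9 h after t-BOOH addition. Viability is expressed relative to untreated control.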

[3] = test system: HT-22; experiment: Neuroprotective activity in mouse HT22 cells assessed as reduction of t-BOOH-induced oxidative stress at 40 uM preincubated for 3 hrs followed by t-BOOH induction measured after 20 hrs by MTT assay; format: functional, cell-based
How it was run: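 Run in the ECIS wells right after impedance recording ended, 20 h after t-BOOH (3 h, 40 μM compound preincubation; 300 μM t-BOOH). MTT stock (4 mg/mL in PBS) was diluted 1:10 in medium and incubated 1 h. Lysis was with 10% SDS pH 4.1, A560 read next day. Viability is given as % of untreated control, mean ± SD of three independent experiments.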

[4] = test system: HT-22; experiment: Neuroprotective activity in mouse HT22 cells assessed as reduction of t-BOOH-induced oxidative stress at 40 uM preincubated for 3 hrs followed by t-BOOH induction measured for 20 hrs by time-resolved ECIS analysis; format: functional, cell-based
How it was run: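 HT-22 cells on 8-well gold-electrode arrays precoated with glutaraldehyde-crosslinked gelatin, seeded at 6 × 10^5 cells/well and grown 2−3 days to confluence (37 °C, 5% CO2). After 1 h baseline, compound (40 μM final, DMSO <0.1%) was added for 3 h, then 300 μM t-BOOH. Impedance was recorded 20 h, |Z| normalized to the last pre-t-BOOH value; three independent experiments.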

[5] = test system: HT-22; experiment: Neuroprotective activity in mouse HT22 cells assessed as t-BOOH-induced toxicity at 40 uM preincubated for 3 hrs followed by t-BOOH induction measured after 4.5 hrs by MTT assay; format: functional; how it was run: as §1
[6] = test system: HT-22; experiment: Neuroprotective activity in mouse HT22 cells assessed as reduction of glutamate-induced oxidative stress by ECIS analysis; format: functional, cell-based
[7] = test system: HT-22; experiment: Cytotoxicity against mouse HT22 cells assessed as cell viability after 24 hrs by MTT assay; format: cell-based; details: ht-22, 24 h
[8] = test system: HT-22; experiment: Neuroprotective activity in mouse HT22 cells assessed as reduction of glutamate-induced oxidative stress after 24 hrs by MTT assay; format: functional, cell-based
How it was run: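 Unconfluent HT-22 cells seeded at 5 × 10^3/well, cultured 24 h, then incubated 24 h with compound plus 5 mM glutamate. MTT stock (4 mg/mL) was diluted 1:10 and incubated 3 h. Lysis was with 10% SDS pH 4.1, A560 read next day. Viability is % of untreated control; three independent experiments, each in quadruplicate.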

[9] = test system: HT-22; experiment: Neuroprotective activity in mouse HT22 cells assessed as reduction of t-BOOH-induced oxidative stress preincubated for 3 hrs followed by t-BOOH induction measured for 20 hrs by time-resolved ECIS analysis; format: functional, cell-based
How it was run: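 HT-22 cells grown to confluence (2–3 days) on gelatin/glutaraldehyde-precoated gold electrode arrays, 37 °C, 5% CO2; 1 h baseline equilibration, then compounds (DMSO <0.1%, 40 μM final; positive control 10–50 μM) preincubated 3 h before 300 μM t-BOOH. Impedance magnitude |Z| recorded 20 h further, normalized to last value before t-BOOH; three independent experiments, mean ± SD.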

Row | SMILES | Activity [1] | Activity [2] | Activity [3] | Activity [4] | other results
1 | O=C(O)Cc1cccc(O)c1 [3-Hydroxyphenylacetate] | Non-toxic | – | – | – | –
2 | O=C(O)Cc1ccc(O)c(O)c1 [3,4-DIHYDROXYPHENYLACETIC ACID] | Non-toxic | – | – | – | –
3 | COC(=O)/C=C/c1ccc(O)c(O)c1 [METHYLCAFFEATE] | Non-toxic | Active | Active | Active | –
4 | Cc1ccc(O)c(O)c1 | Non-toxic | Active | Active | Active | Activity [5]: 70%
5 | Oc1ccccc1O [CATECHOL] | Toxic | Active | Active | Active | –
6 | O=C(O)/C=C/c1ccc(O)c(O)c1 [CAFFEIC ACID] | Non-toxic | – | inactive | inactive | –
7 | COc1cc(/C=C/C(=O)O)ccc1O [FERULATE] | Non-toxic | – | inactive | inactive | –
8 | O=c1cc(-c2ccc(O)cc2)oc2cc(O)cc(O)c12 | – | – | inactive | inactive | –
9 | O=C1C[C@@H](c2ccc(O)c(O)c2)Oc2cc(O)cc(O)c21 [ERIODICTYOL] | – | Active | Active | – | Activity [6]: Active; Activity [7]: Dose-dependent effect; Activity [8]: Dose-dependent effect
10 | Oc1cc(O)c2c(c1)O[C@H](c1ccc(O)c(O)c1)[C@H](O)[C@H]2c1c(O)cc(O)c2c1O[C@H](c1ccc(O)c(O)c1)[C@@H](O)C2 | – | – | inactive | inactive | –
11 | Oc1cc(O)c2c(c1)OC(c1ccc(O)c(O)c1)C(O)C2 (stereo not drawn) | – | – | inactive | inactive | –
12 | O=c1cc(-c2ccc(O)c(O)c2)oc2cc(O)cc(O)c12 | – | Active | Active | – | –
13 | COC(=O)/C=C/c1ccc(O)c(OC)c1 | Non-toxic | – | inactive | inactive | –
14 | O=C1C[C@@H](c2ccc(O)cc2)Oc2cc(O)cc(O)c21 | – | – | inactive | inactive | –
15 | O=c1c(O)c(-c2ccc(O)cc2)oc2cc(O)cc(O)c12 [KAEMPFEROL] | – | – | inactive | inactive | Activity [7]: Dose-dependent effect; Activity [8]: Dose-dependent effect
16 | COC(=O)[C@H]1O[C@@H](Oc2c(-c3ccc(O)c(O)c3)oc3cc(O)cc(O)c3c2=O)[C@H](O)[C@@H](O)[C@@H]1O | – | – | – | – | Activity [6]: inactive; Activity [8]: inactive
17 | O=c1c(O)c(-c2ccc(O)c(O)c2)oc2cc(O)cc(O)c12 [QUERCETIN] | – | Active | Active | – | Activity [5]: 70%; Activity [9]: Dose-dependent effect
18 | COc1cc(-c2oc3cc(O)cc(O)c3c(=O)c2O)ccc1O | – | – | inactive | inactive | –
19 | O=C(O)[C@H]1O[C@@H](Oc2c(-c3ccc(O)c(O)c3)oc3cc(O)cc(O)c3c2=O)[C@H](O)[C@@H](O)[C@@H]1O | – | – | – | – | Activity [6]: inactive; Activity [8]: inactive
20 | COC(=O)Cc1ccc(O)c(O)c1 | Non-toxic | Active | Active | Active | Activity [5]: 70%
